pIC50: −log10 of the molar value.
How the values were obtained:
[1] = test system: CCRF-CEM; test: Inhibitory concentration required to inhibit human T-lymphocyte (CEM) cell line by 50%; assay type: functional, cell-based
[2] = test system: FM3A; test: Inhibitory concentration required to inhibit mammary carcinoma (FM3A) cell line by 50%; assay type: functional, cell-based; conditions: Mus musculus
[3] = test system: HBL; test: Inhibitory concentration required to inhibit melanoma (HBL) cells by 50%; assay type: functional, cell-based; conditions: Homo sapiens
Procedure, shortened: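 Monolayer culture in D-MEM or RPMI 1640 plus 10% FBS, 37 °C, 5% CO2. MTT assay at 570 nm, expressed as % growth. IC50 graphically fitted by hand; four parallel samples, three experiments.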

[4] = test system: HT-29; test: Inhibitory concentration required to inhibit human colon carcinoma (HT-29) cells by 50%; assay type: functional, cell-based
Procedure, shortened: (§1)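 Monolayer cells in D-MEM or RPMI 1640 with 10% FBS, 37 °C, 5% CO2, seeded at 3 × 10⁴/mL. MTT read-out at 570 nm as % growth. IC50 by manual graphical fitting; mean ± SD, four parallel samples, three experiments.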

[5] = test system: HeLa; test: Inhibitory concentration required to inhibit cervical carcinoma (HeLa) cells by 50%; assay type: functional, cell-based; conditions: Homo sapiens; procedure, shortened: as §1
[6] = test system: HEp-2; test: Inhibitory concentration required to inhibit laryngeal carcinoma (Hep2) cells by 50%; assay type: functional, cell-based; conditions: Homo sapiens; procedure, shortened: as §1
[7] = test system: L1210; test: Inhibitory concentration required to inhibit murine leukemia (L1210) cell line by 50%; assay type: functional, cell-based; conditions: Mus musculus
[8] = Inhibitory concentration required to inhibit pancreatic carcinoma (MiaPaCa2) cells by 50%; assay type: functional, Homo sapiens; procedure, shortened: as §1
[9] = test system: MOLT-4; test: Inhibitory concentration required to inhibit human T-lymphocyte (Molt4/C8) cell line by 50%; assay type: functional, cell-based
[10] = test system: SW-620; test: Inhibitory concentration required to inhibit human colon carcinoma (SW620) cells by 50%; assay type: functional, cell-based
Procedure, shortened: (§2)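 Cells grown as monolayers in D-MEM or RPMI 1640 with 10% FBS at 37 °C, 5% CO2, plated at 5 × 10⁴/mL. Viable cells by MTT absorbance at 570 nm. IC50 from manual graphical fit; mean ± SD of four parallel samples in three experiments.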

[11] = test system: WI-38; test: Inhibitory concentration required to inhibit diploid fibroblasts (WI38) by 50%; assay type: functional, cell-based; conditions: Homo sapiens; procedure, shortened: as §2
[12] = test system: FM3A (Mus musculus); test: Inhibitory concentration required to inhibit mammary carcinoma (FM3A) cell line by 50%

SMILES | pIC50 [1] | pIC50 [2] | pIC50 [3] | pIC50 [4] | pIC50 [5] | pIC50 [6] | pIC50 [7] | pIC50 [8] | pIC50 [9] | pIC50 [10] | pIC50 [11] | pIC50 [12]
CC(=O)OC(C)Cn1cnc2c(Cl)nc(I)nc21 (stereo not given) | 4.80 | 4.33 | 5.28 | 5.19 | 5.29 | 5.20 | 4.89 | 4.84 | 4.91 | 5.45 | 4.85 | 
CC(O)Cn1cnc2c(Cl)nc(I)nc21 (stereo not given) | < 3.30 | 3.32 | < 3.30 | < 3.30 | < 3.30 | < 3.30 | < 3.30 | < 3.30 | < 3.30 | < 3.30 | < 3.30 | 
OCCOCn1cnc2c(S)nc(F)nc21 | 3.93 | 3.81 | < 3.30 | < 3.30 | < 3.30 | < 3.30 | 3.77 | < 3.30 | 3.79 | < 3.30 | < 3.30 | 
CC(=O)OC(C)Cn1cnc2c(S)nc(F)nc21 (stereo not given) | < 3.30 | 3.43 | < 3.30 | < 3.30 | < 3.30 | 3.70 | 3.65 | < 3.30 | < 3.30 | < 3.30 | < 3.30 | 
CC(=O)OC(C)Cn1cnc2c(N)nc(I)nc21 (stereo not given) | 3.42 | 3.34 | < 3.30 | < 3.30 | < 3.30 | < 3.30 | 3.38 | < 3.30 | 3.36 | < 3.30 | < 3.30 | 
CC(O)Cn1cnc2c(N)nc(I)nc21 (stereo not given) | 3.33 | 3.34 | < 3.30 | < 3.30 | < 3.30 | < 3.30 | 3.31 | < 3.30 | < 3.30 | < 3.30 | < 3.30 | 
Nc1nc(I)nc2c1ncn2COCCO | < 3.30 | < 3.30 | < 3.30 | < 3.30 | < 3.30 | < 3.30 | < 3.30 | < 3.30 | < 3.30 | < 3.30 | < 3.30 | 
CC(=O)OC(C)Cn1cnc2c(Cl)nc(N)nc21 (stereo not given) | < 3.30 | < 3.30 | < 3.30 | < 3.30 | < 3.30 | < 3.30 | < 3.30 | < 3.30 | < 3.30 | < 3.30 | < 3.30 | 
CC(=O)OC(C)Cn1cnc2c(S)nc(N)nc21 (stereo not given) | 3.42 | 3.44 | 3.20 | < 3.30 | 4.05 | 5.00 | 3.89 | 4.60 | 3.43 | 6.80 | 6.40 | 
CC(=O)OCCOCn1cnc2c(S)nc(N)nc21 | 5.12 | 5.70 | 4.80 | < 3.30 | 5.30 | 5.31 | 5.49 | < 3.30 | 5.05 | 5.38 | < 3.30 | 
COc1nc(I)nc2c1ncn2COCCO | < 3.30 | < 3.30 | < 3.30 | < 3.30 | < 3.30 | < 3.30 | < 3.30 | < 3.30 | < 3.30 | < 3.30 | < 3.30 | 
CC(O)Cn1cnc2c(F)nc(N)nc21 (stereo not given) | < 3.30 |  | 4.60 | < 3.30 | 4.20 |  | < 3.30 | < 3.30 | < 3.30 | < 3.30 | < 3.30 | < 3.30
CC(=O)OCCOCn1cnc2c(S)nc(F)nc21 | 4.43 | 3.87 | < 3.30 | < 3.30 | < 3.30 | < 3.30 | 4.40 | < 3.30 | 4.46 | < 3.30 | < 3.30 | 
CC(=O)OC(C)Cn1cnc2c(Cl)nc(F)nc21 (stereo not given) | 4.36 | 4.03 | 4.35 | 4.12 | 4.30 | 5.00 | 4.43 | 4.03 | 4.39 | 5.05 | 4.00 | 
CC(O)Cn1cnc2c(S)nc(F)nc21 (stereo not given) | < 3.30 | < 3.30 | < 3.30 | < 3.30 | < 3.30 | < 3.30 | < 3.30 | < 3.30 | < 3.30 | < 3.30 | < 3.30 | 
CC(=O)OCCOCn1cnc2c(Cl)nc(I)nc21 | 4.96 | 4.47 | 4.70 | < 3.30 | 3.40 | 4.25 | 5.07 | < 3.30 | 5.03 | 4.80 | 4.20 | 

Reference: ChEMBL document CHEMBL1145945, “Synthesis and biological evaluation of iodinated and fluorinated 9-(2-hydroxypropyl) and 9-(2-hydroxyethoxy)methyl purine nucleoside analogues” (J Med Chem, 2003)
